Measured values published in ChEMBL document CHEMBL1124650, “Structure-activity relationships among methoctramine-related polymethylene tetraamines. Chain-length and substituent effects on M-2 muscarinic receptor blocking activity” (J Med Chem, 1989).

Key:
Conditions in all cases: read-out: pA2 (converted)
[1] = biological target: Muscarinic acetylcholine receptor M2 (Cavia porcellus); test: Antagonist potency against muscarinic receptors was assed by antagonism of carbachol induced inhibition of electrically stimulated guinea pig atria
[2] = biological target: T1, Muscarinic acetylcholine receptor M3 (Cavia porcellus, UniProt Q8VH26); test: (§1) Antagonist potency against carbachol induced contractions of isolated guinea pig ileum Muscarinic acetylcholine receptor; assay type: functional, tissue-based
[3] = biological target: Muscarinic acetylcholine receptor M2 (Cavia porcellus); test: Antagonist potency against carbachol induced inhibition of electrically stimulated guinea pig atria Muscarinic acetylcholine receptor
[4] = biological target: T1, Muscarinic acetylcholine receptor M3; test: as §1; assay type: functional, tissue-based; remark: listed apart in the source
Method in brief: (§2)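 Mounted in PSS at 37 °C with isotonic recording and 30 min equilibration. Carbachol curves (0.01-10 μM) were run at 30-min intervals, the second serving as control. A repeat curve followed 30 min antagonist incubation. pA2 came from Schild plots constrained to slope -1.0, using three antagonist concentrations each tested ≥5 times.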

[5] = biological target: Muscarinic acetylcholine receptor M2 (Cavia porcellus); test: Antagonist potency against carbachol induced inhibition of electrically stimulated guinea pig atria Muscarinic acetylcholine receptor; remark: listed apart in the source
[6] = biological target: Muscarinic acetylcholine receptor M2 (Cavia porcellus); test: as above; remark: listed apart in the source
[7] = biological target: T1, Muscarinic acetylcholine receptor M3; test: Antagonist potency against carbachol induced contractions of isolated guinea pig ileum Muscarinic acetylcholine receptor; Inactive up to 10 uM; assay type: functional, tissue-based
Method in brief: as §2

T1 sequence (Q8VH26 whole entry): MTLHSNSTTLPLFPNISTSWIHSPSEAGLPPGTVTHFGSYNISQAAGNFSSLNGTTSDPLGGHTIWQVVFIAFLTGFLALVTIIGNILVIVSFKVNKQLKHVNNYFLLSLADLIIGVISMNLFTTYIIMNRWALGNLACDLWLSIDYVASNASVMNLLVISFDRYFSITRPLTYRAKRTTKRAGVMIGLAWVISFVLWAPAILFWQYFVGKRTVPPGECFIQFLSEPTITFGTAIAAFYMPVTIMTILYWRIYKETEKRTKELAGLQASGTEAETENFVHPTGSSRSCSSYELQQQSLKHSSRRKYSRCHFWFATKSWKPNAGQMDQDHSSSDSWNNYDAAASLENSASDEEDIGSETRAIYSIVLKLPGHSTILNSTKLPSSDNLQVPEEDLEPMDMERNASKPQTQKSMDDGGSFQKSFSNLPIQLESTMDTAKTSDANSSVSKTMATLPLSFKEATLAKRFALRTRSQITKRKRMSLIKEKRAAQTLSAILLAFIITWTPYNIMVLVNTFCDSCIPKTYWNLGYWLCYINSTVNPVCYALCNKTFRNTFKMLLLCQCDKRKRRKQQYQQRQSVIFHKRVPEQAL

| SMILES | Kb [3] [µM] | Kb [4] [µM] | other results |
| --- | --- | --- | --- |
| COc1ccccc1CNCCCCCCN(C)CCCCCCCCN(C)CCCCCCNCc1ccccc1OC | – | – | Kb [1]: 0.0102 µM; Kb [2]: 0.417 µM |
| Clc1ccccc1CNCCCCCCNCCCCCCCCNCCCCCCNCc1ccccc1Cl | 0.0661 | 2.82 | – |
| c1coc(CNCCCCCCNCCCCCCCCNCCCCCCNCc2ccco2)c1 | – | 0.851 | Kb [5]: 0.00912 µM |
| c1ccc(CNCCCCCCNCCCCCCCCNCCCCCCNCc2ccccc2)cc1 | 0.0832 | 2.19 | – |
| Fc1ccc(CNCCCCCCNCCCCCCCCNCCCCCCNCc2ccc(F)cc2)cc1 | 0.129 | 2.4 | – |
| O=[N+]([O-])c1ccc(CNCCCCCCNCCCCCCCCNCCCCCCNCc2ccc([N+](=O)[O-])cc2)cc1 | 0.0955 | 1.32 | – |
| COc1ccccc1CNCCCCCCNCCCCCCCCCCCCCCNCCCCCCNCc1ccccc1OC | – | 1.41 | – |
| COc1ccccc1CNCCCCCCNCCCCCCCCCCCNCCCCCCNCc1ccccc1OC | 0.0372 | 2.29 | – |
| COc1ccccc1CN(C)CCCCCCNCCCCCCCCNCCCCCCN(C)Cc1ccccc1OC | – | – | Kb [1]: 0.166 µM; Kb [2]: > 10 µM |
| Cc1ccc(CNCCCCCCNCCCCCCCCNCCCCCCNCc2ccc(C)cc2)cc1 | 0.166 | 2.34 | – |
| Clc1cccc(CNCCCCCCNCCCCCCCCNCCCCCCNCc2cccc(Cl)c2)c1 | – | 2.29 | Kb [6]: 0.186 µM |
| Cc1ccccc1CNCCCCCCNCCCCCCCCNCCCCCCNCc1ccccc1C | 0.0589 | 2 | – |
| COc1ccccc1CNCCCCCNCCCCCCCCNCCCCCNCc1ccccc1OC | 0.162 | 2.45 | – |
| COc1ccccc1CNCCCCCCNCCCCCCCCCCCCCNCCCCCCNCc1ccccc1OC | 0.0955 | 1.23 | – |
| CSc1ccccc1CNCCCCCCNCCCCCCCCNCCCCCCNCc1ccccc1SC | 0.0269 | 0.589 | – |
| c1cncc(CNCCCCCCNCCCCCCCCNCCCCCCNCc2cccnc2)c1 | – | – | Kb [1]: 0.288 µM; Kb [2]: 4.9 µM |
| c1ccc(CNCCCCCCNCCCCCCCCNCCCCCCNCc2ccccn2)nc1 | – | – | Kb [1]: 0.0537 µM; Kb [2]: 3.31 µM |
| Clc1ccc(CNCCCCCCNCCCCCCCCNCCCCCCNCc2ccc(Cl)cc2)cc1 | 0.178 | 2.34 | – |
| COc1ccc(CNCCCCCCNCCCCCCCCNCCCCCCNCc2ccc(OC)cc2)cc1 | 0.141 | 2.75 | – |
| Cc1ccc(CNCCCCCCNCCCCCCCCNCCCCCCNCc2ccc(C)o2)o1 | – | – | Kb [1]: 0.00891 µM; Kb [2]: 0.708 µM |
| COc1ccccc1CN(C)CCCCCCN(C)CCCCCCCCN(C)CCCCCCN(C)Cc1ccccc1OC | – | – | Kb [7]: > 10 µM; Kb [1]: 0.162 µM |
| COc1ccccc1CNCCCCCCCNCCCCCCCCNCCCCCCCNCc1ccccc1OC | 0.0275 | 0.646 | – |
| COc1cccc(CNCCCCCCNCCCCCCCCNCCCCCCNCc2cccc(OC)c2)c1 | 0.151 | 3.89 | – |
| COc1ccccc1CNCCCCCCNCCCCCCCCNCCCCCCNCc1ccccc1OC [METHOCTRAMINE] | – | 0.832 | – |
